# The source made the active and inactive calls. The rule behind the calls is not given here.
# Tests used:
# Salmonella typhimurium [1] = test: Mutagenic activity in Salmonella typhimurium TA98 at 6 to 500 ug/plate by Ames test in presence of mouse liver S9 fraction; assay type: toxicity, organism-based; settings: salmonella enterica subsp. enterica serovar typhimurium
# Summary of the method: (§1)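 Ames plate-incorporation assay with S. typhimurium TA98 in Vogel-Bonner E minimal glucose agar. Toxicity toward the bacteria was checked first. DMSO solutions were run in triplicate at five consecutive third-dilutions, starting at the highest non-toxic dose. Positive controls were 4-nitro-o-phenylenediamine (20.0 μg/plate) and 2-aminofluorene (10.0 μg/plate); DMSO was the negative control. Revertants were counted manually. A compound was called mutagenic when revertants were at least twice the negative control at two or more consecutive doses.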
# Salmonella typhimurium [2] = test: Mutagenic activity in Salmonella typhimurium TA100 at 3.09 to 250 ug/plate by Ames test in presence of mouse liver S9 fraction; assay type: toxicity, organism-based; settings: salmonella enterica subsp. enterica serovar typhimurium
# Summary of the method: (§2)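 Plate-incorporation Ames test on minimal glucose agar with 500 μL Aroclor-treated mouse liver S9 added. DMSO solutions were tested at five consecutive 3-fold dilutions from the highest non-toxic dose, in triplicate, with a DMSO negative control. Revertants were counted manually; a compound was scored mutagenic when revertants were at least twice the negative control for two or more consecutive doses.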
# Trypanosoma cruzi [3] = test: Antitrypanosomal activity against Trypanosoma cruzi Sylvio X-10 amastigotes infected in African green monkey Vero cells assessed as eradication of amastigotes after 5 days by Giemsa staining-based assay; assay type: functional, organism-based; settings: Sylvio X-10, Vero, 120 h
# Summary of the method: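 VERO cells in RPMI 1640 with 10% hiFCS were allowed to adhere for 24 h at 37 °C in 5% CO₂, then infected with tissue-derived trypomastigotes at 10:1. Free parasites were washed off after 24 h, and cultures were treated at five compound doses (text gives 72 h / 5 days). Cultures were methanol-fixed and Giemsa-stained, and infected cells were counted among 300. Quadruplicates were run in three independent experiments. IC50/IC90 were obtained by sigmoidal regression.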
# Salmonella typhimurium [4] = test: Mutagenic activity in Salmonella typhimurium TA1537 at 0.03 to 0.2 ug/plate by Ames test in presence of mouse liver S9 fraction; assay type: toxicity, organism-based; settings: salmonella enterica subsp. enterica serovar typhimurium, in the assay text read “0.003 to 0.2 ug/plate” for “0.03 to 0.2 ug/plate”; summary of the method: as §2
# Salmonella typhimurium [5] = test: Mutagenic activity in Salmonella typhimurium TA98 at 6 to 500 ug/plate by Ames test; assay type: toxicity, organism-based; settings: salmonella enterica subsp. enterica serovar typhimurium; summary of the method: as §1
# [6] = Stability of the compound in aqueous solution assessed as compound remaining at 1 mM at pH 1 after 1 hr by TLC analysis; assay type: physicochemical; settings: read-out: Stability
# Summary of the method: (§3)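 DMSO stocks diluted to final 1 mM in KCl·HCl pH 1.0, citrate pH 6.0, Tris·HCl pH 7.4 or borax·HCl pH 9.0 buffer. Incubated 1 h at 37 °C, then ethyl acetate extracts checked by TLC for decomposition products.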
# Salmonella typhimurium [7] = test: Mutagenic activity in Salmonella typhimurium TA102 at […] ug/plate by Ames test; assay type: toxicity, organism-based; settings: salmonella enterica subsp. enterica serovar typhimurium
# Summary of the method: (§4)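 Direct plate incubation on minimal glucose agar (Vogel-Bonner E). Compound toxicity to the bacteria was checked first. DMSO solutions were tested at five consecutive 3-fold dilutions, starting from the highest non-toxic dose, in triplicate, without metabolic activation. DMSO served as negative control. Revertants were counted manually; mutagenic = revertants at least double the negative control at two or more consecutive doses.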
# Salmonella typhimurium [8] = test: Mutagenic activity in Salmonella typhimurium TA1535 at […] ug/plate by Ames test; assay type: toxicity, organism-based; settings: salmonella enterica subsp. enterica serovar typhimurium; summary of the method: as §4
# Trypanosoma cruzi [9] = test: Antitrypanosomal activity against Trypanosoma cruzi Tulahuen 2 epimastigotes assessed as growth inhibition after 5 days; assay type: functional, organism-based; settings: Trypanosoma cruzi, Tulahuen 2, 120 h
# Summary of the method: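 Epimastigotes were grown axenically at 28 °C in BHI-tryptose with 5% FBS and seeded from a 5–7 day culture at 1 × 10⁶ cells/mL. Drug from a DMSO stock was added (final DMSO ≤0.4%; the control contained 0.4% DMSO). Duplicates were run. A600 was read at day 5, and % inhibition was calculated relative to day-0 and control readings. IC50 = concentration that halves the absorbance ratio.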
# Salmonella typhimurium [10] = test: Mutagenic activity in Salmonella typhimurium TA1535 at […] ug/plate by Ames test in presence of mouse liver S9 fraction; assay type: toxicity, organism-based; settings: salmonella enterica subsp. enterica serovar typhimurium; summary of the method: as §2
# Salmonella typhimurium [11] = test: Mutagenic activity in Salmonella typhimurium TA100 at 3.09 to 250 ug/plate by Ames test; assay type: toxicity, organism-based; settings: salmonella enterica subsp. enterica serovar typhimurium; summary of the method: as §4
# [12] = Stability of the compound in aqueous solution assessed as compound remaining at 1 mM at pH 7.4 after 1 hr by TLC analysis; assay type: physicochemical; settings: aqueous solution, pH 7.4; read-out: Stability; summary of the method: as §3
# Trypanosoma cruzi [13] = test: Antitrypanosomal activity against Trypanosoma cruzi Sylvio X-10 amastigotes infected in African green monkey Vero cells assessed as eradication of amastigotes after 72 hrs by Giemsa staining-based assay; settings: Sylvio X-10, Vero
# [14] = Stability of the compound in aqueous solution assessed as compound remaining at 1 mM at pH 6 after 1 hr by TLC analysis; assay type: physicochemical; settings: aqueous solution, pH 6; read-out: Stability; summary of the method: as §3
# [15] = Stability of the compound in aqueous solution assessed as compound remaining at 1 mM at pH 9 after 1 hr by TLC analysis; assay type: physicochemical; settings: aqueous solution, pH 9; read-out: Stability; summary of the method: as §3
# Salmonella typhimurium [16] = test: Mutagenic activity in Salmonella typhimurium TA102 at […] ug/plate by Ames test in presence of mouse liver S9 fraction; assay type: toxicity, organism-based; settings: salmonella enterica subsp. enterica serovar typhimurium; summary of the method: as §2
# Salmonella typhimurium [17] = test: Mutagenic activity in Salmonella typhimurium TA1537 at 0.03 to 0.2 ug/plate by Ames test; assay type: toxicity, organism-based; settings: salmonella enterica subsp. enterica serovar typhimurium; summary of the method: as §4
# Salmonella typhimurium [18] = test: Mutagenic activity in Salmonella typhimurium TA98 at 3.1 to 250 ug/plate by Ames test; assay type: toxicity, organism-based; settings: salmonella enterica subsp. enterica serovar typhimurium; summary of the method: as §1
# Salmonella typhimurium [19] = test: Mutagenic activity in Salmonella typhimurium TA100 at 0.06 to 5 ug/plate by Ames test in presence of mouse liver S9 fraction; assay type: toxicity, organism-based; settings: salmonella enterica subsp. enterica serovar typhimurium; summary of the method: as §2
# [20] = Selectivity index, ratio of IC50 for mouse J774.1 cells to IC50 for Trypanosoma cruzi Sylvio X-10 amastigotes; assay type: toxicity; settings: read-out: Ratio IC50
# Summary of the method: (§5)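 J774.1 macrophages grown in DMEM with 10% heat-inactivated FCS and allowed to attach 48 h, then exposed 48 h at 37 °C to 12.5–400.0 μM. Triplicates. MTT 0.1 mg/mL for 3 h, read at 560 nm; IC50 by linear regression against the solvent control. SI = IC50 J774.1 / parasite IC50 (Sylvio X-10 amastigotes or Tulahuen 2 epimastigotes, the latter measured by A600 growth inhibition at day 5).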
# [21] = Stability of the compound in eumulgin HRE 40, sodium oleate, soya phosphatidylcholine, cholesterol, and phosphate buffer at pH 7.4 at 4 degC; assay type: physicochemical
# Summary of the method: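 Storage stability of the compound in vehicle V2, a microemulsion of surfactant (Eumulgin HRE 40/sodium oleate/soya phosphatidylcholine, 10%), cholesterol oil phase (10%) and pH 7.4 phosphate buffer (80%), followed over 1 week at 4 °C.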
# Salmonella typhimurium [22] = test: Mutagenic activity in Salmonella typhimurium TA1537 at 0.06 to 5 ug/plate by Ames test; assay type: toxicity, organism-based; settings: salmonella enterica subsp. enterica serovar typhimurium; summary of the method: as §4
# Trypanosoma cruzi [23] = test: Antitrypanosomal activity against Trypanosoma cruzi Sylvio X-10 amastigotes infected in African green monkey Vero cells assessed as eradication of amastigotes at 5 uM after 5 days by optical microscopic analysis; assay type: functional, organism-based; settings: in the assay text read “after 72 hrs” for “after 5 days”
# Summary of the method: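 VERO cells infected with Sylvio X-10 parasites were treated with 5 μM compound and examined by optic microscopy after 72 h of incubation for intracellular amastigotes and trypomastigotes.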
# Salmonella typhimurium [24] = test: Mutagenic activity in Salmonella typhimurium TA102 at 0.06 to 5 ug/plate by Ames test in presence of mouse liver S9 fraction; assay type: toxicity, organism-based; settings: salmonella enterica subsp. enterica serovar typhimurium; summary of the method: as §2
# Trypanosoma cruzi [25] = test: Antitrypanosomal activity against Trypanosoma cruzi Dm 28c epimastigotes assessed as growth inhibition after 5 days; assay type: functional, organism-based; settings: 120 h
# [26] = Selectivity index, ratio of IC50 for human RBC to IC50 for Trypanosoma cruzi Sylvio X-10 amastigotes
# Summary of the method: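 Hemolysis: washed human erythrocytes (2% w/v in PBS) incubated 24 h at 37 °C with compound at final 50, 100 and 200 μM. Ten replicates per concentration. Hemoglobin release read at 405 nm against water lysis as 100%; amphotericin B 1.5 μM was the positive control. SI = IC50 red cells / parasite IC50 (Sylvio X-10 amastigotes or Tulahuen 2 epimastigotes).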
# Salmonella typhimurium [27] = test: Mutagenic activity in Salmonella typhimurium TA1537 at 0.06 to 5 ug/plate by Ames test in presence of mouse liver S9 fraction; assay type: toxicity, organism-based; settings: salmonella enterica subsp. enterica serovar typhimurium; summary of the method: as §2
# Salmonella typhimurium [28] = test: Mutagenic activity in Salmonella typhimurium TA1535 at 0.06 to 5 ug/plate by Ames test in presence of mouse liver S9 fraction; assay type: toxicity, organism-based; settings: salmonella enterica subsp. enterica serovar typhimurium; summary of the method: as §2
# [29] = Selectivity index, ratio of IC50 for African green monkey Vero cells to IC50 for Trypanosoma cruzi Sylvio X-10 amastigotes; assay type: toxicity, cell-based; settings: read-out: Ratio IC50
# Summary of the method: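 VERO cytotoxicity: cells exposed 48 h at 37 °C, 5% CO2 to serial dilutions from a maximum of 2000 μM (DMSO stocks; DMSO <0.1% control); growth inhibition read by MTT at 570 nm. Amastigote IC50: Sylvio X-10-infected VERO cells, five doses, infected cells counted among 300 (Giemsa), quadruplicate, three experiments, sigmoidal fit. SI = IC50 VERO / IC50 amastigote.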
# Salmonella typhimurium [30] = test: Mutagenic activity in Salmonella typhimurium TA102 at 0.06 to 5 ug/plate by Ames test; assay type: toxicity, organism-based; settings: salmonella enterica subsp. enterica serovar typhimurium; summary of the method: as §4
# Salmonella typhimurium [31] = test: Mutagenic activity in Salmonella typhimurium TA1535 at 0.06 to 5 ug/plate by Ames test; assay type: toxicity, organism-based; settings: salmonella enterica subsp. enterica serovar typhimurium; summary of the method: as §4
# Salmonella typhimurium [32] = test: Mutagenic activity in Salmonella typhimurium TA98 at 3.1 to 250 ug/plate by Ames test in presence of mouse liver S9 fraction; assay type: toxicity, organism-based; settings: salmonella enterica subsp. enterica serovar typhimurium; summary of the method: as §1
# Salmonella typhimurium [33] = test: Mutagenic activity in Salmonella typhimurium TA100 at 0.06 to 5 ug/plate by Ames test; assay type: toxicity, organism-based; settings: salmonella enterica subsp. enterica serovar typhimurium; summary of the method: as §4
# Salmonella typhimurium [34] = test: Mutagenic activity in Salmonella typhimurium TA98 at 0.3 to 40 ug/plate by Ames test in presence of mouse liver S9 fraction; assay type: toxicity, organism-based; settings: salmonella enterica subsp. enterica serovar typhimurium; summary of the method: as §1
# Salmonella typhimurium [35] = test: Mutagenic activity in Salmonella typhimurium TA98 at 0.3 to 40 ug/plate by Ames test; assay type: toxicity, organism-based; settings: salmonella enterica subsp. enterica serovar typhimurium; summary of the method: as §1
# [36] = Selectivity index, ratio of IC50 for mouse J774.1 cells to IC50 for Trypanosoma cruzi Tulahuen 2 epimastigotes; assay type: toxicity; settings: read-out: Ratio IC50; summary of the method: as §5
structure (smiles),measurement,setting,value
C=CCn1c(C)cs/c1=N/N=C/C=C/c1ccco1,Activity,Salmonella typhimurium [1],Non-toxic
same,Activity,Salmonella typhimurium [2],Non-toxic
same,IC50,Trypanosoma cruzi [3],6.3 µM
same,Activity,Salmonella typhimurium [4],Non-toxic
same,Activity,Salmonella typhimurium [5],Non-toxic
same,"remaining at 1 h, 1000 µM",[6],90%
same,Activity,Salmonella typhimurium [7],Non-toxic
same,Activity,Salmonella typhimurium [8],Non-toxic
same,IC50,Trypanosoma cruzi [9],> 25 µM
same,Activity,Salmonella typhimurium [10],Non-toxic
same,Activity,Salmonella typhimurium [11],Non-toxic
same,"remaining at 1 h, 1000 µM",[12],> 95%
same,IC90,Trypanosoma cruzi [13],51 µM
same,"remaining at 1 h, 1000 µM",[14],> 95%
same,"remaining at 1 h, 1000 µM",[15],> 95%
same,Activity,Salmonella typhimurium [16],Non-toxic
same,Activity,Salmonella typhimurium [17],Non-toxic
Br.C=CCn1c(-c2ccccc2)cs\c1=N/N=C/C=C/c1ccco1.O,Activity,Salmonella typhimurium [18],Non-toxic
same,Activity,Salmonella typhimurium [19],Non-toxic
same,selectivity ratio,[20],> 120
same,Stability,[21],Stable
same,IC50,Trypanosoma cruzi [3],< 0.24 µM
same,Activity,Salmonella typhimurium [22],Non-toxic
same,Activity,Trypanosoma cruzi [23],Active
same,"remaining at 1 h, 1000 µM",[6],90%
same,Activity,Salmonella typhimurium [24],Non-toxic
same,IC50,Trypanosoma cruzi [25],4 µM
same,Ratio IC50,[26],> 196
same,IC50,Trypanosoma cruzi [9],3.2 µM
same,Activity,Salmonella typhimurium [27],Non-toxic
same,Activity,Salmonella typhimurium [28],Non-toxic
same,selectivity ratio,[29],> 1000
same,"remaining at 1 h, 1000 µM",[12],> 95%
same,Activity,Salmonella typhimurium [30],Non-toxic
same,"remaining at 1 h, 1000 µM",[14],> 95%
same,Activity,Salmonella typhimurium [31],Non-toxic
same,Activity,Salmonella typhimurium [32],Non-toxic
same,"remaining at 1 h, 1000 µM",[15],> 95%
same,Activity,Salmonella typhimurium [33],Non-toxic
C=CCn1c(C)cs\c1=N/N=C/C=C/c1cccs1,Activity,Salmonella typhimurium [34],Non-toxic
same,IC50,Trypanosoma cruzi [9],> 25 µM
same,Activity,Salmonella typhimurium [35],Non-toxic
same,selectivity ratio,[36],< 7

# Source: ChEMBL document CHEMBL3259808, “Optimization of antitrypanosomatid agents: identification of nonmutagenic drug candidates with in vivo activity” (J Med Chem, 2014)
